# Data taken from PubChem BioAssay.
# Values without a mark were called inactive. Records with an inconclusive call do not appear. The source made the active and inactive calls.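 How the source made its calls, unless noted: active means cell viability at or below a set limit in both duplicate runs, the limit being the all-compound median minus 4 SD (cut at about 23% in these data, passing the limit was not always enough); inconclusive means no clear call, values can overlap the other calls; inactive means the rest.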
# Key:
# [1] = OD615 S. cerevisiae growth inhibition, permissive medium, pilot counter-assay, permissive growth control for S. cerevisiae lifespan shortening project (AID 705;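 active means growth inhibition above 25% in both replicates, a cutoff set 3 SD above the mean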); conditions: OD615, 24 h, at 10 µM, stronger effect = higher value
# How it was run: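 System: S. cerevisiae with engineered DeaD lifespan system / Measured by: absorbance (optical density) at 615 nm / Read-out: reduction in yeast growth (OD615) / Times: 4 h cell pre-growth, 24 h exposure at 30 °C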
# [2] = Restrictive medium S. cerevisiae growth inhibition, OD615, pilot screen of yeast lifespan reduction project, restrictive growth control (AID 706;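 active means growth inhibition above a set limit, 3 SD over mean compound inhibition, in both replicates, cut at about 43% in these data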;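 further: modified DeaD lifespan yeast strain shifted to restrictive glucose medium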); conditions: OD615, 48 h, at 10 µM, stronger effect = higher value
# How it was run: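 System: Engineered S. cerevisiae DeaD strain | Buffer or medium: Glucose-based CSMM-D restrictive medium | Schedule: 4 h pre-incubation, 48 h exposure at 30 °C | Technique: Optical density at 615 nm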
# [3] = viability gain of MRP-1-high H69AR cells under doxorubicin, pilot screen, MRP-1 activator project, CellTiter-Glo, duplicate (AID 807;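 active means viability increase at or above a cutoff of the median across tested compounds plus 3 SD, cut at about 8.5% in these data, passing the limit was not always enough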;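 further: compound pretreatment 18-22 h then 72 h combined with doxorubicin; 0% = doxorubicin alone and 100% = vehicle without doxorubicin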); conditions: H69AR viability with doxorubicin, CellTiter-Glo luminescence; at 10 µM; stronger effect = higher value
# [4] = growth suppression of beta-catenin knockout HCT116, pilot screen, human colon tumor cells (AID 823); conditions: CellTiter-Glo, 60 h, at 10 µM, stronger effect = lower value;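 further: 0% = wells killed by 20 µM Hyamine and 100% = untreated DMSO cell wells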
# [5] = growth suppression of PTEN-deleted HCT116, pilot screen, cell-based, HCT116 clonal line, CellTiter-Glo (AID 824;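 active means viability at or below 27.92% in each of two runs, the all-compound median minus 4 SD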;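 further: 0% = 20 µM Hyamine control and 100% = vehicle cell control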); conditions: 60 h, at 10 µM, stronger effect = lower value
# [6] = inhibitors of the yeast RAM network, pilot screen, dse1pr::URA3 reporter, 5-FOA selection (AID 869;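 active means inhibition over a set limit, the all-compound mean plus 3 SD, in both replicate runs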;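 further: 0% = DMSO wells with no growth and 100% = 10 µM 1-NA-PP1 with full growth; RAM network block rescues cells from 5-FOA so hits raise OD615 growth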); conditions: S. cerevisiae dse1pr::URA3 5-FOA growth, OD615, 2 d; at 10 µM; stronger effect = higher value; strain carries analog-sensitive mutant Cbk1 kinase
# [7] = RAM signaling pathway blockade in yeast – S. cerevisiae, Pdr1DBD-CYC8 efflux-inhibited sensitized strain, primary screen (AID 1298;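 active means RAM network inhibition above 8.4% in each of two replicates, 3 SD over the compound average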;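 further: 0% = DMSO untreated cells without growth and 100% = 10 µM 1-NA-PP1 full growth; higher means more yeast growth rescued from 5-FOA killing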); conditions: S. cerevisiae cbk1-as DSE1-URA3 strain, 5-FOA growth OD615, 2 d; at 50 µM; stronger effect = higher value
SMILES,growth inhibition [1],growth inhibition [2],viability increase [3],viability [4],viability [5],inhibition [6],RAM network inhibition [7]
CCOC(=O)C1Cn2c(nc3c(c2=O)C(C)(C)Cc2ccccc2-3)S1 (stereo unspecified),-1.77%,2.82%,0.36%,90.2%,88.5%,3.48%,8.31%
Cn1nnnc1SCC(=O)c1ccco1,-7.91%,-1%,-3.23%,103%,105%,1.83%,-0.17%
O=C(Nc1ccccc1O)c1ccccc1O,-9.29%,2.25%,-3.07%,75.1%,63.3%,-0.42%,-1.84%
Cc1cc(Nc2ccc(Br)cc2F)n2nc(C)nc2n1,-19.2%,-14.2%,-4.07%,88.3%,86%,0.87%,-0.15%
CCOc1ccc(OCC)c(S(=O)(=O)NCc2ccc3c(c2)OCO3)c1,-9.29%,-2.62%,-2.97%,95.1%,96.5%,1.52%,5.31%
O=C(Nc1ccccc1Cl)c1ccc2c(c1)N(Cc1ccc(F)cc1)C(=O)CS2=O (stereo unspecified),-5.36%,-7.24%,1.1%,83.3%,72.5%,3.9%,3.95%
CN=C1SC(CC(=O)Nc2ccccc2F)C(=O)N1C (stereo unspecified),0.635%,0.465%,-0.48%,112%,98.9%,1.99%,1.28%
Cc1nnc(Sc2nc3c(c(=O)[nH]c(=O)n3C)n2CCc2ccccc2)s1,-17.6%,-13.6%,-0.89%,102%,100%,0.16%,8.3%
CCO/C(C)=C1\C(=O)N(CC)c2ccccc21,-9.62%,-5.21%,-1.57%,96.7%,97.2%,-0.745%,2.08%
COc1cccc(C2CC(=O)N3CN(c4ccccc4F)CSC3=C2C#N)c1 (stereo unspecified),6.38%,2.71%,-1.76%,102%,94.3%,2.96%,5.8%
CC(C)C(NC(=O)C12CC3CC(CC(C3)C1)C2)C(=O)NC1=NCCS1 (stereo unspecified),-6.21%,7.3%,-3.97%,88%,89.2%,2.41%,4.34%
Cc1[nH]nc2c1C(c1ccccc1F)NC2=O (stereo unspecified),-0.665%,-2.84%,-1.22%,106%,97.9%,2.04%,-0.67%
CCCNc1nc2c(c(=O)[nH]c(=O)n2C)n1Cc1cccc(Br)c1,-4.76%,-9.2%,-2.4%,97.8%,92.6%,3.46%,7.91%
O=c1c2cnn(-c3ccccc3)c2ncn1Cc1ccccc1F,-1.06%,9.05%,-0.65%,93%,88.6%,-0.06%,4.95%
O=C(Nc1ccc(Cl)cc1)C1CC2CCCC(C1)C2=O (stereo unspecified),-7.49%,-3.51%,0.77%,97.2%,99.2%,0.77%,4.61%
CCCCCn1c(N2CCC(Cc3ccccc3)CC2)nc2c1c(=O)[nH]c(=O)n2C,-14.9%,-29.9%,-8.6%,15.1% (active),12.8% (active),1.22%,7.3%
COCCCNC(=O)CS(=O)Cc1nc(-c2ccccc2C)oc1C (stereo unspecified),-4.76%,18%,-1.44%,97.9%,102%,0.445%,6.27%
Clc1ccc(-n2ncc3c(N4CCCCCC4)ncnc32)cc1,1.26%,-16.7%,-0.56%,83.5%,78.5%,-0.14%,8.42%
